Experimental data reported in ChEMBL document CHEMBL4689842, “EUbOPEN Chemogenomics Library wave 1” (2021).

System: HEK-293T
Experiment: Multiplex assay against HEK293T;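 as to Population Tubulin-Different-Phenotype (%): share of the cells with healthy nuclei that show this phenotype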
Assay type: toxicity, cell-based
Conditions: human
Summary of the method: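 Tubulin, mitochondrial-mass and membrane-permeability phenotypes are per cents of healthy-nucleus cells. Cells were gated by CellPathfinder machine learning into Hoechst high-intensity objects or normal cells, normal cells into healthy, pyknosed or fragmented nuclei, and pyknosed cells into mitotic or apoptotic. Before that, live cells stained at seeding with Hoechst33342, BioTracker Green Microtubule Cytoskeleton Dye, MitoTracker Red and Annexin V Alexa Fluor 680 were imaged on a CQ1 microscope at 37°C and 5% CO2 after compound addition.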

[1] = 12 h, 1 µM, compound concentration 1 uM, replicate 1
[2] = 12 h, 1 µM, compound concentration 1 uM, replicate 2
[3] = 12 h, 10 µM, compound concentration 10 uM, replicate 1
[4] = 12 h, 10 µM, compound concentration 10 uM, replicate 2
[5] = 24 h, 1 µM, compound concentration 1 uM, replicate 1
[6] = 24 h, 1 µM, compound concentration 1 uM, replicate 2
[7] = 24 h, 10 µM, compound concentration 10 uM, replicate 1
[8] = 24 h, 10 µM, compound concentration 10 uM, replicate 2
[9] = 48 h, 1 µM, compound concentration 1 uM, replicate 1
[10] = 48 h, 1 µM, compound concentration 1 uM, replicate 2
[11] = 48 h, 10 µM, compound concentration 10 uM, replicate 1
[12] = 48 h, 10 µM, compound concentration 10 uM, replicate 2

COc1cc(-n2cnc3cc(-c4ccc(Cl)cc4)sc3c2=O)ccc1OCCN1CCCC1
Population Apoptotic (%) [1]: 59%
Population Fragmented Nuclei (%) [1]: 8%
Population Healthy Nuclei (%) [1]: 32%
Population Hoechst High Intensity Objects (%) [1]: 15%
Population Membrane Permeable-Phenotype (%) [1]: 1%
Population Mitochondria Different-Phenotype (%) [1]: 96%
Population Mitotic Cells (%) [1]: 40%
Population Normal (%) [1]: 84%
Population Pyknosed Nuclei (%) [1]: 58%
Population Tubulin-Different-Phenotype (%) [1]: 93%
Total Cell Count [1]: 212
Population Apoptotic (%) [2]: 20%
Population Fragmented Nuclei (%) [2]: 5%
Population Healthy Nuclei (%) [2]: 40%
Population Hoechst High Intensity Objects (%) [2]: 4%
Population Membrane Permeable-Phenotype (%) [2]: 7%
Population Mitochondria Different-Phenotype (%) [2]: 42%
Population Mitotic Cells (%) [2]: 80%
Population Normal (%) [2]: 95%
Population Pyknosed Nuclei (%) [2]: 53%
Population Tubulin-Different-Phenotype (%) [2]: 60%
Total Cell Count [2]: 265
Population Apoptotic (%) [3]: 57%
Population Fragmented Nuclei (%) [3]: 23%
Population Healthy Nuclei (%) [3]: 1%
Population Hoechst High Intensity Objects (%) [3]: 23%
Population Membrane Permeable-Phenotype (%) [3]: 0%
Population Mitochondria Different-Phenotype (%) [3]: 75%
Population Mitotic Cells (%) [3]: 42%
Population Normal (%) [3]: 76%
Population Pyknosed Nuclei (%) [3]: 74%
Population Tubulin-Different-Phenotype (%) [3]: 75%
Total Cell Count [3]: 285
Population Apoptotic (%) [4]: 79%
Population Fragmented Nuclei (%) [4]: 16%
Population Healthy Nuclei (%) [4]: 15%
Population Hoechst High Intensity Objects (%) [4]: 4%
Population Membrane Permeable-Phenotype (%) [4]: 33%
Population Mitochondria Different-Phenotype (%) [4]: 58%
Population Mitotic Cells (%) [4]: 20%
Population Normal (%) [4]: 95%
Population Pyknosed Nuclei (%) [4]: 67%
Population Tubulin-Different-Phenotype (%) [4]: 66%
Total Cell Count [4]: 242
Population Apoptotic (%) [5]: 72%
Population Fragmented Nuclei (%) [5]: 11%
Population Healthy Nuclei (%) [5]: 37%
Population Hoechst High Intensity Objects (%) [5]: 14%
Population Membrane Permeable-Phenotype (%) [5]: 1%
Population Mitochondria Different-Phenotype (%) [5]: 100%
Population Mitotic Cells (%) [5]: 27%
Population Normal (%) [5]: 85%
Population Pyknosed Nuclei (%) [5]: 50%
Population Tubulin-Different-Phenotype (%) [5]: 86%
Total Cell Count [5]: 207
Population Apoptotic (%) [6]: 27%
Population Fragmented Nuclei (%) [6]: 4%
Population Healthy Nuclei (%) [6]: 61%
Population Hoechst High Intensity Objects (%) [6]: 2%
Population Membrane Permeable-Phenotype (%) [6]: 7%
Population Mitochondria Different-Phenotype (%) [6]: 52%
Population Mitotic Cells (%) [6]: 72%
Population Normal (%) [6]: 97%
Population Pyknosed Nuclei (%) [6]: 33%
Population Tubulin-Different-Phenotype (%) [6]: 66%
Total Cell Count [6]: 325
Population Apoptotic (%) [7]: 73%
Population Fragmented Nuclei (%) [7]: 31%
Population Healthy Nuclei (%) [7]: 0%
Population Hoechst High Intensity Objects (%) [7]: 30%
Population Membrane Permeable-Phenotype (%) [7]: 0%
Population Mitochondria Different-Phenotype (%) [7]: 0%
Population Mitotic Cells (%) [7]: 26%
Population Normal (%) [7]: 69%
Population Pyknosed Nuclei (%) [7]: 68%
Population Tubulin-Different-Phenotype (%) [7]: 0%
Total Cell Count [7]: 277
Population Apoptotic (%) [8]: 90%
Population Fragmented Nuclei (%) [8]: 20%
Population Healthy Nuclei (%) [8]: 22%
Population Hoechst High Intensity Objects (%) [8]: 7%
Population Membrane Permeable-Phenotype (%) [8]: 21%
Population Mitochondria Different-Phenotype (%) [8]: 68%
Population Mitotic Cells (%) [8]: 9%
Population Normal (%) [8]: 92%
Population Pyknosed Nuclei (%) [8]: 57%
Population Tubulin-Different-Phenotype (%) [8]: 48%
Total Cell Count [8]: 228
Population Apoptotic (%) [9]: 53%
Population Fragmented Nuclei (%) [9]: 13%
Population Healthy Nuclei (%) [9]: 62%
Population Hoechst High Intensity Objects (%) [9]: 9%
Population Membrane Permeable-Phenotype (%) [9]: 5%
Population Mitochondria Different-Phenotype (%) [9]: 73%
Population Mitotic Cells (%) [9]: 46%
Population Normal (%) [9]: 90%
Population Pyknosed Nuclei (%) [9]: 23%
Population Tubulin-Different-Phenotype (%) [9]: 67%
Total Cell Count [9]: 312
Population Apoptotic (%) [10]: 20%
Population Fragmented Nuclei (%) [10]: 4%
Population Healthy Nuclei (%) [10]: 79%
Population Hoechst High Intensity Objects (%) [10]: 3%
Population Membrane Permeable-Phenotype (%) [10]: 6%
Population Mitochondria Different-Phenotype (%) [10]: 21%
Population Mitotic Cells (%) [10]: 79%
Population Normal (%) [10]: 96%
Population Pyknosed Nuclei (%) [10]: 16%
Population Tubulin-Different-Phenotype (%) [10]: 57%
Total Cell Count [10]: 539
Population Apoptotic (%) [11]: 76%
Population Fragmented Nuclei (%) [11]: 45%
Population Healthy Nuclei (%) [11]: 0%
Population Hoechst High Intensity Objects (%) [11]: 29%
Population Membrane Permeable-Phenotype (%) [11]: 0%
Population Mitochondria Different-Phenotype (%) [11]: 100%
Population Mitotic Cells (%) [11]: 23%
Population Normal (%) [11]: 70%
Population Pyknosed Nuclei (%) [11]: 54%
Population Tubulin-Different-Phenotype (%) [11]: 100%
Total Cell Count [11]: 270
Population Apoptotic (%) [12]: 89%
Population Fragmented Nuclei (%) [12]: 21%
Population Healthy Nuclei (%) [12]: 28%
Population Hoechst High Intensity Objects (%) [12]: 10%
Population Membrane Permeable-Phenotype (%) [12]: 12%
Population Mitochondria Different-Phenotype (%) [12]: 73%
Population Mitotic Cells (%) [12]: 10%
Population Normal (%) [12]: 89%
Population Pyknosed Nuclei (%) [12]: 50%
Population Tubulin-Different-Phenotype (%) [12]: 38%
Total Cell Count [12]: 256

CN1CCCC(n2nc(Cc3ccc(Cl)cc3)c3ccccc3c2=O)CC1.Cl (configuration not stated) [AZELASTINE HYDROCHLORIDE]
Population Apoptotic (%) [1]: 50%
Population Fragmented Nuclei (%) [1]: 8%
Population Healthy Nuclei (%) [1]: 42%
Population Hoechst High Intensity Objects (%) [1]: 9%
Population Membrane Permeable-Phenotype (%) [1]: 3%
Population Mitochondria Different-Phenotype (%) [1]: 94%
Population Mitotic Cells (%) [1]: 49%
Population Normal (%) [1]: 90%
Population Pyknosed Nuclei (%) [1]: 50%
Population Tubulin-Different-Phenotype (%) [1]: 84%
Total Cell Count [1]: 333
Population Apoptotic (%) [2]: 40%
Population Fragmented Nuclei (%) [2]: 6%
Population Healthy Nuclei (%) [2]: 24%
Population Hoechst High Intensity Objects (%) [2]: 5%
Population Membrane Permeable-Phenotype (%) [2]: 4%
Population Mitochondria Different-Phenotype (%) [2]: 61%
Population Mitotic Cells (%) [2]: 59%
Population Normal (%) [2]: 94%
Population Pyknosed Nuclei (%) [2]: 69%
Population Tubulin-Different-Phenotype (%) [2]: 68%
Total Cell Count [2]: 190
Population Apoptotic (%) [3]: 82%
Population Fragmented Nuclei (%) [3]: 11%
Population Healthy Nuclei (%) [3]: 16%
Population Hoechst High Intensity Objects (%) [3]: 19%
Population Membrane Permeable-Phenotype (%) [3]: 2%
Population Mitochondria Different-Phenotype (%) [3]: 100%
Population Mitotic Cells (%) [3]: 17%
Population Normal (%) [3]: 80%
Population Pyknosed Nuclei (%) [3]: 72%
Population Tubulin-Different-Phenotype (%) [3]: 78%
Total Cell Count [3]: 289
Population Apoptotic (%) [4]: 89%
Population Fragmented Nuclei (%) [4]: 5%
Population Healthy Nuclei (%) [4]: 23%
Population Hoechst High Intensity Objects (%) [4]: 4%
Population Membrane Permeable-Phenotype (%) [4]: 3%
Population Mitochondria Different-Phenotype (%) [4]: 98%
Population Mitotic Cells (%) [4]: 10%
Population Normal (%) [4]: 95%
Population Pyknosed Nuclei (%) [4]: 70%
Population Tubulin-Different-Phenotype (%) [4]: 56%
Total Cell Count [4]: 231
Population Apoptotic (%) [5]: 56%
Population Fragmented Nuclei (%) [5]: 8%
Population Healthy Nuclei (%) [5]: 37%
Population Hoechst High Intensity Objects (%) [5]: 11%
Population Membrane Permeable-Phenotype (%) [5]: 3%
Population Mitochondria Different-Phenotype (%) [5]: 92%
Population Mitotic Cells (%) [5]: 43%
Population Normal (%) [5]: 88%
Population Pyknosed Nuclei (%) [5]: 54%
Population Tubulin-Different-Phenotype (%) [5]: 83%
Total Cell Count [5]: 353
Population Apoptotic (%) [6]: 50%
Population Fragmented Nuclei (%) [6]: 7%
Population Healthy Nuclei (%) [6]: 49%
Population Hoechst High Intensity Objects (%) [6]: 4%
Population Membrane Permeable-Phenotype (%) [6]: 5%
Population Mitochondria Different-Phenotype (%) [6]: 66%
Population Mitotic Cells (%) [6]: 50%
Population Normal (%) [6]: 95%
Population Pyknosed Nuclei (%) [6]: 43%
Population Tubulin-Different-Phenotype (%) [6]: 74%
Total Cell Count [6]: 223
Population Apoptotic (%) [7]: 82%
Population Fragmented Nuclei (%) [7]: 13%
Population Healthy Nuclei (%) [7]: 13%
Population Hoechst High Intensity Objects (%) [7]: 19%
Population Membrane Permeable-Phenotype (%) [7]: 0%
Population Mitotic Cells (%) [7]: 17%
Population Normal (%) [7]: 80%
Population Pyknosed Nuclei (%) [7]: 72%
Population Tubulin-Different-Phenotype (%) [7]: 59%
Total Cell Count [7]: 289
Population Apoptotic (%) [8]: 93%
Population Fragmented Nuclei (%) [8]: 8%
Population Healthy Nuclei (%) [8]: 33%
Population Hoechst High Intensity Objects (%) [8]: 7%
Population Membrane Permeable-Phenotype (%) [8]: 4%
Population Mitochondria Different-Phenotype (%) [8]: 100%
Population Mitotic Cells (%) [8]: 6%
Population Normal (%) [8]: 92%
Population Pyknosed Nuclei (%) [8]: 58%
Population Tubulin-Different-Phenotype (%) [8]: 38%
Total Cell Count [8]: 230
Population Apoptotic (%) [9]: 49%
Population Fragmented Nuclei (%) [9]: 14%
Population Healthy Nuclei (%) [9]: 42%
Population Hoechst High Intensity Objects (%) [9]: 14%
Population Membrane Permeable-Phenotype (%) [9]: 3%
Population Mitochondria Different-Phenotype (%) [9]: 72%
Population Mitotic Cells (%) [9]: 50%
Population Normal (%) [9]: 85%
Population Pyknosed Nuclei (%) [9]: 42%
Population Tubulin-Different-Phenotype (%) [9]: 70%
Total Cell Count [9]: 404
Population Apoptotic (%) [10]: 47%
Population Fragmented Nuclei (%) [10]: 7%
Population Healthy Nuclei (%) [10]: 65%
Population Hoechst High Intensity Objects (%) [10]: 5%
Population Membrane Permeable-Phenotype (%) [10]: 6%
Population Mitochondria Different-Phenotype (%) [10]: 48%
Population Mitotic Cells (%) [10]: 52%
Population Normal (%) [10]: 94%
Population Pyknosed Nuclei (%) [10]: 26%
Population Tubulin-Different-Phenotype (%) [10]: 71%
Total Cell Count [10]: 324
Population Apoptotic (%) [11]: 79%
Population Fragmented Nuclei (%) [11]: 20%
Population Healthy Nuclei (%) [11]: 6%
Population Hoechst High Intensity Objects (%) [11]: 27%
Population Membrane Permeable-Phenotype (%) [11]: 0%
Population Mitochondria Different-Phenotype (%) [11]: 100%
Population Mitotic Cells (%) [11]: 20%
Population Normal (%) [11]: 72%
Population Pyknosed Nuclei (%) [11]: 73%
Population Tubulin-Different-Phenotype (%) [11]: 38%
Total Cell Count [11]: 297
Population Apoptotic (%) [12]: 89%
Population Fragmented Nuclei (%) [12]: 8%
Population Healthy Nuclei (%) [12]: 57%
Population Hoechst High Intensity Objects (%) [12]: 18%
Population Mitochondria Different-Phenotype (%) [12]: 99%
Population Mitotic Cells (%) [12]: 10%
Population Normal (%) [12]: 81%
Population Pyknosed Nuclei (%) [12]: 34%
Population Tubulin-Different-Phenotype (%) [12]: 15%
Total Cell Count [12]: 231
